Blank lines part the entries; values can stand above or below the molecule they belong to. The source made the active and inactive calls. The calls are words filed in the database; no cut-off is given here.
Key:
JIMT-1 [1] = experiment: Cytotoxicity against human JIMT-1 cells assessed as reduction in cell viability at 10 uM incubated for 72 hrs by MTS assay relative to control; format: functional; conditions: JIMT-1, read-out: INH
Procedure, shortened: (§1)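 Single-concentration primary screen: trastuzumab-sensitive BT474, trastuzumab-resistant JIMT-1 (HER2-positive breast cancer) or normal human embryonic kidney HEK293 cells exposed to compound at 10 μM for 72 h; viability by MTS assay versus DMSO control. Mean ± SEM of at least three independent experiments; Student's t-test.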

BT-474 [2] = experiment: Cytotoxicity against human BT-474 cells assessed as reduction in cell viability at 10 uM incubated for 72 hrs by MTS assay relative to control; format: functional; conditions: BT-474, read-out: INH; procedure, shortened: as §1
[3] = target: T1, Heat shock protein HSP90 (Homo sapiens) (UniProt P07900+P08238); experiment: Inhibition of HSP90 in human JIMT-1 cells assessed as reduction in EGFR expression at 5 uM incubated for 72 hrs by immunoblot analysis; format: cell-based
Procedure, shortened: (§2)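 BT474 and JIMT-1 cells treated 72 h with indicated compound concentrations or vehicle; 30 μg total lysate protein resolved by SDS-PAGE and immunoblotted for HER2, phospho-HER2 (Tyr1221/1222), EGFR, phospho-EGFR (Tyr1068), survivin, HSP90 and HSP70, with actin as loading control.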

[4] = target: T1, Heat shock protein HSP90 (Homo sapiens); experiment: Inhibition of HSP90 in human JIMT-1 cells assessed as reduction in EGFR phosphorylation at 5 uM incubated for 72 hrs by immunoblot analysis; format: cell-based; procedure, shortened: as §2
JIMT-1 [5] = experiment: Cytotoxicity against human JIMT-1 cells assessed as reduction in cell viability incubated for 72 hrs by MTS assay; format: functional, cell-based
Procedure, shortened: (§3)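 Dose-response in BT474 (trastuzumab-sensitive) and JIMT-1 (trastuzumab-resistant) HER2-positive breast cancer cells: compound at 0.1, 0.5, 1, 5, 10 or 20 μM for 72 h, viability by MTS assay. IC50 with 95% confidence intervals calculated from the curves; mean ± SEM of at least three independent experiments, one-way ANOVA with Bonferroni post hoc test versus DMSO control.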

[6] = target: T1, Heat shock protein HSP90 (Homo sapiens); experiment: Inhibition of HSP90 in human BT-474 cells assessed as reduction in HER2 expression at 10 uM incubated for 72 hrs by immunoblot analysis; format: cell-based; procedure, shortened: as §2
[7] = target: T1, Heat shock protein HSP90 (Homo sapiens); experiment: Inhibition of HSP90 in human JIMT-1 cells assessed as reduction in survivin expression at 5 uM incubated for 72 hrs by immunoblot analysis; format: cell-based; procedure, shortened: as §2
HEK293 = experiment: Cytotoxicity against human HEK293 cells assessed as reduction in cell viability at 10 uM incubated for 72 hrs by MTS assay; format: cell-based; conditions: hek293, 72 h; procedure, shortened: as §1
[8] = target: T1, Heat shock protein HSP90 (Homo sapiens); experiment: Inhibition of HSP90 in human BT-474 cells assessed as reduction in EGFR phosphorylation at 10 uM incubated for 72 hrs by immunoblot analysis; format: cell-based; procedure, shortened: as §2
[9] = target: T1, Heat shock protein HSP90 (Homo sapiens); experiment: Inhibition of HSP90 in human JIMT-1 cells assessed as reduction in HER2 expression at 5 uM incubated for 72 hrs by immunoblot analysis; format: cell-based; procedure, shortened: as §2
[10] = target: T1, Heat shock protein HSP90 (Homo sapiens); experiment: Inhibition of HSP90 in human JIMT-1 cells assessed as reduction in HSP70 expression at 10 uM incubated for 24 hrs by DAPI staining based confocal microscopy; format: cell-based
Procedure, shortened: (§4)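 Immunocytochemistry: cells treated 24 h with compound (10 μM) or geldanamycin (0.3 μM), immunostained for HSP70 with DAPI nuclear counterstain, imaged by confocal microscopy at ×500 original magnification.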

[11] = target: T1, Heat shock protein HSP90 (Homo sapiens); experiment: Inhibition of HSP90 in human BT-474 cells assessed as reduction in HSP90 expression at 10 uM incubated for 72 hrs by immunoblot analysis; format: cell-based; procedure, shortened: as §2
BT-474 [12] = experiment: Cytotoxicity against human BT-474 cells assessed as reduction in cell viability incubated for 72 hrs by MTS assay; format: functional, cell-based; procedure, shortened: as §3
[13] = target: T1, Heat shock protein HSP90 (Homo sapiens); experiment: Inhibition of HSP90 in human BT-474 cells assessed as reduction in EGFR expression at 10 uM incubated for 72 hrs by immunoblot analysis; format: cell-based; procedure, shortened: as §2
[14] = target: T1, Heat shock protein HSP90 (Homo sapiens); experiment: Inhibition of HSP90 in human JIMT-1 cells assessed as reduction in HSP90 expression at 5 uM incubated for 72 hrs by immunoblot analysis; format: cell-based; procedure, shortened: as §2
[15] = target: T1, Heat shock protein HSP90 (Homo sapiens); experiment: Inhibition of HSP90 in human BT-474 cells assessed as reduction in HSP70 expression at 10 uM incubated for 24 hrs by DAPI staining based confocal microscopy; format: cell-based; procedure, shortened: as §4
[16] = target: T1, Heat shock protein HSP90 (Homo sapiens); experiment: Inhibition of HSP90 in human BT-474 cells assessed as reduction in survivin expression at 10 uM incubated for 72 hrs by immunoblot analysis; format: cell-based; procedure, shortened: as §2
[17] = target: T1, Heat shock protein HSP90 (Homo sapiens); experiment: Inhibition of HSP90 in human JIMT-1 cells assessed as reduction in HER2 phosphorylation at 5 uM incubated for 72 hrs by immunoblot analysis; format: cell-based; procedure, shortened: as §2
[18] = target: T1, Heat shock protein HSP90 (Homo sapiens); experiment: Inhibition of HSP90 in human JIMT-1 cells assessed as reduction in HSP70 expression at 5 uM incubated for 72 hrs by immunoblot analysis; format: cell-based; procedure, shortened: as §2
[19] = target: T1, Heat shock protein HSP90 (Homo sapiens); experiment: Inhibition of HSP90 in human BT-474 cells assessed as reduction in HER2 phosphorylation at 10 uM incubated for 72 hrs by immunoblot analysis; format: cell-based; procedure, shortened: as §2
[20] = target: T1, Heat shock protein HSP90 (Homo sapiens); experiment: Inhibition of HSP90 in human BT-474 cells assessed as reduction in HSP70 expression at 10 uM incubated for 72 hrs by immunoblot analysis; format: cell-based; procedure, shortened: as §2

Compound: COc1cc(NC(=O)c2ccc3c(c2OC)C=CC(C)(C)O3)ccc1OCCCN1CCCCC1
inhibition at 10 µM (JIMT-1 [1]): > 50% | inhibition at 10 µM (BT-474 [2]): > 50%

Compound: COc1cc(NC(=O)c2ccc3c(c2OC)C=CC(C)(C)O3)ccc1OCCCC1CCN(CCO)CC1
inhibition at 10 µM (JIMT-1 [1]): > 50% | inhibition at 10 µM (BT-474 [2]): > 50%

Compound: COc1cc(NC(=O)c2ccc3c(c2OC)C=CC(C)(C)O3)ccc1OCCCC1CCNCC1
inhibition at 10 µM (JIMT-1 [1]): > 50% | inhibition at 10 µM (BT-474 [2]): > 50%

Compound: COc1cc(NC(=O)c2ccc3c(c2OC)C=CC(C)(C)O3)ccc1OCC1CCNCC1
inhibition at 10 µM (JIMT-1 [1]): > 50% | inhibition at 10 µM (BT-474 [2]): > 50%

Compound: COc1cc(NC(=O)c2ccc3c(c2OC)C=CC(C)(C)O3)ccc1OCCC1CCCCN1C (centres undefined)
inhibition at 10 µM (JIMT-1 [1]): > 50% | inhibition at 10 µM (BT-474 [2]): > 50%

Compound: COc1cc(NC(=O)c2ccc3c(c2OC)C=CC(C)(C)O3)ccc1OCCCC1CCCCN1 (centres undefined)
inhibition at 10 µM (JIMT-1 [1]): > 50% | inhibition at 10 µM (BT-474 [2]): > 50%

inhibition [3]: Active | inhibition [4]: Active | inhibition [6]: Active | inhibition [8]: Active | inhibition [9]: Active | inhibition [10]: inactive | inhibition [11]: inactive | inhibition [13]: Active | inhibition [14]: inactive | inhibition [15]: inactive | inhibition [17]: Active | inhibition [18]: inactive | inhibition [19]: Active | inhibition [20]: inactive
Compound: COc1cc(NC(=O)c2ccc3c(c2OC)C=CC(C)(C)O3)ccc1OCCC1CCCCN1 (centres undefined)
inhibition at 10 µM (JIMT-1 [1]): > 50% | Activity (JIMT-1 [5]): Dose-dependent effect | IC50 (JIMT-1 [5]; JIMT-1, 72 h): 4.45 µM | inhibition [7]: Active | Activity (HEK293): Non-Toxic | Activity (BT-474 [12]): Dose-dependent effect | IC50 (BT-474 [12]; BT-474, 72 h): 8.53 µM | inhibition [16]: Active | inhibition at 10 µM (BT-474 [2]): > 50%

Compound: COc1cc(NC(=O)c2ccc3c(c2OC)C=CC(C)(C)O3)ccc1OCC1CCN(C)CC1
inhibition at 10 µM (JIMT-1 [1]): > 50% | inhibition at 10 µM (BT-474 [2]): > 50%

Compound: COc1cc(NC(=O)c2ccc3c(c2OC)C=CC(C)(C)O3)ccc1OCCCC1CCN(C)CC1
inhibition at 10 µM (JIMT-1 [1]): > 50% | inhibition at 10 µM (BT-474 [2]): > 50%

Reference: ChEMBL document CHEMBL4725316, “Discovery of novel anti-breast cancer agents derived from deguelin as inhibitors of heat shock protein 90 (HSP90)” (Bioorg Med Chem Lett, 2020)
